This is one part of a sample in which hits are shown more often than they occur.
Biofilm kill mix – clotrimazole potentiators killing C. albicans biofilm, primary screen, 4-compound mixtures | C. albicans biofilm persisters + clotrimazole, fluorescence viability; primary screen in compound mixtures of four per well | inhibition, % at 7.6 µM | actives 0.02% (n = 120,000) | AID 1242, 2008;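 active = inhibition above 30.3% in the primary screen of four-compound pools, then above 30% when the compound was retested; inconclusive = passed the primary limit but could not be retested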;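 also: compounds exposed to preformed 24 h biofilms for 48 h; 0% = untreated biofilm control and 100% = clotrimazole plus chlorhexidine kill blank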
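Assay system: C. albicans biofilms / Medium: RPMI/MOPS medium, pH 7.0 / Schedule: biofilm formation 24 h, compound exposure 48 h, 37 °C / Measured by: Alamar Blue fluorescence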
ROMK primary – ROMK potassium channel modulators, primary screen, cell-based, thallium flux, MLSMR library | ATP-sensitive inward rectifier potassium channel 1 (Homo sapiens), P48048 | Tet-inducible ROMK, thallium flux fluorescence; actives lie on both sides | B-score at 10 µM | AID 1918, 2009 | actives 2% (n = 130,000);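 active = signal ratio slope over the read window, or its plate-corrected B-score, at least 3 SD from the plate mean, either direction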;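 also: B-score of the F/F0 ratio slope over 7 to 12 s after thallium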
Target sequence (P48048 whole entry, looked up): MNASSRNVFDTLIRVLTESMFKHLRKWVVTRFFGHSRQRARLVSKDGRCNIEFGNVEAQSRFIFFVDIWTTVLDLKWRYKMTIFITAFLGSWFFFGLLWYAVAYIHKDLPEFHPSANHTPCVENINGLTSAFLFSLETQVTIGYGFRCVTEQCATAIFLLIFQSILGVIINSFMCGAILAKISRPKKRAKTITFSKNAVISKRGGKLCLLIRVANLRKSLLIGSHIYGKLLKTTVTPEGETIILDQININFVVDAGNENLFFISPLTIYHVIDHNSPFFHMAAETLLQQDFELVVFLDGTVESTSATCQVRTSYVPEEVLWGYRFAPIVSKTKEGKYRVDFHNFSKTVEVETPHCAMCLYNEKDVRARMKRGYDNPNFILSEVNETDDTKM
Pf gametocyte – late stage P. falciparum gametocyte viability inhibitors, primary screen, ATP luminescence, HTS. actives 0.065% (n = 150,000). inhibition, % at 10.9 µM. P. falciparum stage V gametocytes, 24 h;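 active = inhibition above the mean plus 3 SD of compounds within the control limits, set per campaign, cut at about 38% in these data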;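 also: 0% = DMSO wells and 100% = medium only without gametocytes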
ROMK hit retest – ROMK channel modulator hit retest, confirmation, cell-based, thallium flux, duplicate, resupplied hits | fluorescence ratio; stronger effect = lower value | normalized thallium flux (F/F0 slope) at 10 µM | actives 54% (n = 3,000) | AID 1917, 2009 | shares compounds with ROMK primary;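 active = Flux at 10 µM at least 3 SD below or above vehicle control mean in one or both replicates; inconclusive = no clear call, values can overlap the other calls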
Starred values were filed as active, the others as inactive.

How did O=C(Nc1nc(-c2ccc(Oc3ccccc3)cc2)cs1)C1=COCCO1 do in these assays?
Biofilm kill mix: 12; Pf gametocyte: 3

What do the screens show for `Cc1csc(NC(=O)C2CCN(S(=O)(=O)c3ccccc3F)CC2)n1`?
Biofilm kill mix: -2; ROMK primary: -0.17; Pf gametocyte: -16

How did CNC(=O)c1nn(-c2ccc(Cl)cc2)ccc1=O do in these assays?
Pf gametocyte: 4

Results for COc1ccc(C(=O)Oc2cccnc2)cc1 ?
ROMK primary: -0.14; Pf gametocyte: 12

Results for Cc1cnnn1-c1ccc([N+](=O)[O-])cc1 ?
Biofilm kill mix: 20; ROMK primary: -3.2*; Pf gametocyte: -17; ROMK hit retest: 0.077

Results for CCOc1ncnc2c1sc1nc(C)cc(C)c12 ?
Biofilm kill mix: 5; ROMK primary: 0.58; Pf gametocyte: 6

What do the screens show for `Cc1cc(=O)[nH]c(SCC(=O)Nc2ccccc2[N+](=O)[O-])n1`?
Biofilm kill mix: 16; Pf gametocyte: 19

Results for CCCNC(=O)C/C(C)=N/NC(=O)COc1ccc(C)cc1Br ?
Biofilm kill mix: -4; Pf gametocyte: 6

How did O=C(/C=C\c1cccs1)c1c(O)ccc2ccc(=O)oc12 do in these assays?
Biofilm kill mix: 7; ROMK primary: -5*; Pf gametocyte: 0; ROMK hit retest: 0.05*

Results for CC(=O)N1CCc2cc(Br)cc(S(=O)(=O)NCc3ccccn3)c21 ?
ROMK primary: -7.4*; ROMK hit retest: 0.085

How did COc1ccc(NC(=S)N(CCCN2CCC(C)CC2)Cc2cccs2)cc1 do in these assays?
Biofilm kill mix: 2; ROMK primary: -0.38; Pf gametocyte: 4

How did Cc1sc2c(c1C)C(=O)/C(=C\Nc1ccccn1)S(=O)(=O)N2C do in these assays?
Biofilm kill mix: 21; Pf gametocyte: -2

Results for Cc1ccc(NS(=O)(=O)c2c(C)ccc3nsnc23)c([N+](=O)[O-])c1 ?
Pf gametocyte: -16

Results for OCCC1CN(Cc2cn[nH]c2C2CCCCC2)CCN1C1CCCCC1 (centres undefined) ?
Biofilm kill mix: 12; ROMK primary: -0.76; Pf gametocyte: -1

Results for O=C(COc1ccc(Oc2ccccc2)cc1)NCc1cn2ccccc2n1 ?
Biofilm kill mix: 17; ROMK primary: 2.9*; Pf gametocyte: 7; ROMK hit retest: 0.081

What do the screens show for `COc1cc(/C=C(/Sc2nnc(-c3ccc(F)cc3)o2)C(=O)O)ccc1OC(F)F`?
Biofilm kill mix: 2; ROMK primary: -11*; Pf gametocyte: 0; ROMK hit retest: 0.077

How did CCC1Oc2ccc(C)cc2N(CC(=O)NCc2ccco2)C1=O (centres undefined) do in these assays?
Biofilm kill mix: 27; ROMK primary: 0.3; Pf gametocyte: 19

Results for CC1=C(CC(=O)O)c2cc(F)ccc2/C1=C\c1ccc(S(C)=O)cc1 (centres undefined) ?
Biofilm kill mix: 18

What do the screens show for `O=C(Cc1cccs1)N(CC1CCCO1)C1(C(=O)NC2CCCC2)CCCCC1` (centres undefined)?
Biofilm kill mix: 4; ROMK primary: -1.8*; Pf gametocyte: 11; ROMK hit retest: inconclusive

What do the screens show for `CC1CCCC(N2CCN(C(=O)c3ccccc3F)CC2)C1` (centres undefined)?
Pf gametocyte: 13

What do the screens show for `CN(C)c1cccc2c(/C=N/O)ccc(N(C)C)c12`?
Biofilm kill mix: 11; ROMK primary: 0.58

How did C=CCn1c(SCC#N)nnc1-c1ccc2ncccc2c1 do in these assays?
Biofilm kill mix: 24; ROMK primary: -0.01; Pf gametocyte: 11

How did c1ccc(Sc2cccc3ccccc23)c(CNC2=NCCN2)c1 do in these assays?
Biofilm kill mix: 14; ROMK primary: -3.1*; ROMK hit retest: 0.058*

How did Cc1cc(C(=O)N/N=C/c2ccc[nH]2)no1 do in these assays?
Biofilm kill mix: 10; ROMK primary: 0.39

How did CCN=C1SC(CC(=O)NCC)C(=O)N1CC (centres undefined) do in these assays?
ROMK primary: 3*; ROMK hit retest: 0.081

What do the screens show for `O=C(CN1CCN(Cc2ccc(F)cc2)CC1)Nc1nc2ccccc2s1`?
Pf gametocyte: 3

Results for CN(C)C(=S)c1ccc(N(C)C)cc1 ?
Biofilm kill mix: 9; Pf gametocyte: 3

What do the screens show for `Oc1ccc(Br)cc1C=Nc1cccn2cc(-c3ccccc3)nc12`?
Biofilm kill mix: 6; ROMK primary: -11*; Pf gametocyte: 16; ROMK hit retest: inconclusive

How did O=C(C[n+]1cc(-c2ccccc2)n2c1CCCCC2)c1ccc(Cl)cc1 do in these assays?
Biofilm kill mix: 20; Pf gametocyte: 9

How did C/C(CS(=O)(=O)c1ccccc1)=N\O do in these assays?
Biofilm kill mix: 11; ROMK primary: 0.22

Results for C/C(=N\NC(=O)CN1CCN(S(=O)(=O)c2ccc(C)cc2)CC1)c1ccc(O)cc1 ?
Biofilm kill mix: 16; Pf gametocyte: 23

What do the screens show for `CCOC(=O)c1c(N2C(=O)C3C4C=CC(C4)C3C2=O)sc2c1CCC(C)C2` (centres undefined)?
Biofilm kill mix: 11; Pf gametocyte: 4

Results for Cc1onc(-c2ccccc2Cl)c1C(=O)Nc1nnc(-c2cccc([N+](=O)[O-])c2)s1 ?
ROMK hit retest: 0.061*

Results for O=C(NCCc1ccccc1F)C1CCC(=O)N(CCCN2CCCC2=O)C1 (centres undefined) ?
Pf gametocyte: -7

What do the screens show for `CCCCCc1ccc(OCCC[n+]2ccccc2)c(CCCCC)c1`?
Biofilm kill mix: 4; Pf gametocyte: -7; ROMK hit retest: 0.06*

How did COc1cc(CNC2CCCC2)cc(Br)c1OCC(=O)Nc1ccccc1C do in these assays?
Biofilm kill mix: 7; ROMK primary: -0.72; Pf gametocyte: 6

What do the screens show for `CC(=O)n1c(-c2ccccc2)c(CO)c2ccccc21`?
Pf gametocyte: 0

How did COc1cccc(/C=N/N2CCOCC2)c1O do in these assays?
Biofilm kill mix: 13; Pf gametocyte: 6

What do the screens show for `Cc1ccc(Sc2ncccc2NC(=O)c2ccccc2Cl)cc1`?
Biofilm kill mix: 15; ROMK primary: -0.077; Pf gametocyte: -18

Results for CCOC(=O)C1=C(C)NC(SC)=C(C#N)C1CC(C)C (centres undefined) ?
Biofilm kill mix: 12; ROMK primary: 2.5*; Pf gametocyte: -5; ROMK hit retest: 0.08

How did O=C(NCc1ccc(Cl)cc1)N1CCN(Cc2ccccc2)CC1 do in these assays?
Pf gametocyte: -12

Results for COc1ccc2cc(C(=O)NCc3ccccc3)c(=Nc3ccc(C(=O)O)cc3)oc2c1 ?
Biofilm kill mix: 9; ROMK primary: 0.083

What do the screens show for `CCN(CC)C(=O)c1[nH]cnc1C(=O)NCC(=O)OC(C)(C)C`?
Pf gametocyte: 13

Bioassay records (PubChem BioAssay)
